According to ChEMBL document CHEMBL1158958, “Studies on inhibitors of skin tumor promotion, IX. Neolignans from Magnolia officinalis” (J Nat Prod, 1991):

What was measured:
Raji [1] = assay: Inhibition of 12-O-tetradecanoylphorbol-13-acetate-induced EBV-early antigen activation in human Raji cells at 500 molar ratio after 48 hrs relative to TPA; format: cell-based; set-up: scale not given: the % may be the effect or the level left; conditions: human gammaherpesvirus 4
Summary of the method: (§1)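 Raji indicator cells kept 48 h at 37° in 1 ml medium with n-butyric acid (4 mM, co-inducer), TPA (20 ng/ml, […]) and test compound in DMSO, dosed as mol ratio to TPA. EA-positive cells were found by indirect immunofluorescence on smears with high-titer EBV-positive NPC patient sera. At least 500 cells counted per assay, repeated twice. Induction is expressed relative to the butyric acid+TPA positive control (100%).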

[2] = Cytotoxicity against human Raji cells assessed as cell viability at 10 molar ratio; format: cell-based; conditions: read-out: Activity
Summary of the method: (§2)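 Raji cell viability read in the same EBV-EA run: 48 h at 37° with n-butyric acid (4 mM) and TPA ([…]) plus test compound in DMSO, dosed as mol ratio to TPA. Viability is given alongside the relative EA activation values.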

Raji [3] = assay: Inhibition of 12-O-tetradecanoylphorbol-13-acetate-induced EBV-early antigen activation in human Raji cells at 100 molar ratio after 48 hrs relative to TPA; format: cell-based; set-up: scale not given: the % may be the effect or the level left; conditions: human gammaherpesvirus 4; summary of the method: as §1
[4] = Cytotoxicity against human Raji cells assessed as cell viability at 100 molar ratio; format: cell-based; conditions: read-out: Activity; summary of the method: as §2
[5] = Cytotoxicity against human Raji cells assessed as cell viability at 1000 molar ratio; format: cell-based; conditions: read-out: Activity; summary of the method: as §2
Raji [6] = assay: Inhibition of 12-O-tetradecanoylphorbol-13-acetate-induced EBV-early antigen activation in human Raji cells at 1 molar ratio after 48 hrs relative to TPA; format: cell-based; set-up: scale not given: the % may be the effect or the level left; conditions: human gammaherpesvirus 4; summary of the method: as §1
[7] = Cytotoxicity against human Raji cells assessed as cell viability at 1 molar ratio; format: cell-based; conditions: read-out: Activity; summary of the method: as §2
Raji [8] = assay: Inhibition of 12-O-tetradecanoylphorbol-13-acetate-induced EBV-early antigen activation in human Raji cells at 10 molar ratio after 48 hrs relative to TPA; format: cell-based; set-up: scale not given: the % may be the effect or the level left; conditions: human gammaherpesvirus 4; summary of the method: as §1
Raji [9] = assay: Inhibition of 12-O-tetradecanoylphorbol-13-acetate-induced EBV-early antigen activation in human Raji cells at 1000 molar ratio after 48 hrs relative to TPA; format: cell-based; set-up: scale not given: the % may be the effect or the level left; conditions: human gammaherpesvirus 4; summary of the method: as §1
[10] = Cytotoxicity against human Raji cells assessed as cell viability at 500 molar ratio; format: cell-based; conditions: read-out: Activity; summary of the method: as §2
Mus musculus = assay: Inhibition of DMBA-induced/TPA-promoted carcinogenesis in ICR mouse assessed as reduction of skin papillomas per mouse at 85 nmol administered twice weekly after 1 week of initiation measured after 20 weeks; format: functional; set-up: scale not given: the % may be the effect or the level left
Summary of the method: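 Female ICR mice, 7 weeks old, 15 per group, had shaved backs. They were initiated with DMBA (100 µg, […]) in Me2CO, then promoted from 1 week later with TPA (1 µg, […]) in Me2CO twice weekly, with test agent given with TPA. Papilloma incidence and average papillomas per mouse were scored against the TPA-alone control.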

SMILES | Activity (Raji [1]) [%] | viability at 10 molar ratio [2] [%] | Activity (Raji [3]) [%] | viability at 100 molar ratio [4] [%] | viability at 1000 molar ratio [5] [%] | Activity (Raji [6]) [%] | viability at 1 molar ratio [7] [%] | Activity (Raji [8]) [%] | Activity (Raji [9]) [%] | viability at 500 molar ratio [10] [%] | Activity (Mus musculus) [%]
CC1=CC[C@H](C(C)C)C=C1 [ALPHA-PHELLANDRENE] | 93.7 | > 80 | 100 | > 80 | > 80 | 100 | > 80 | 100 | 78.5 | > 80 | –
C=C1CCC[C@]2(C)CC[C@@H](C(C)(C)O)C[C@@H]12 [BETA-EUDESMOL] | 68.9 | > 80 | 83.8 | > 80 | > 80 | 100 | > 80 | 100 | 40.1 | > 80 | –
C=CCc1ccc(O)c(-c2ccc(O)c(CC=C)c2)c1 [HONOKIOL] | 18.5 | > 80 | 69.4 | > 80 | 60 | 100 | > 80 | 90.1 | 0 | > 80 | –
C=CCc1ccc(O)c(-c2cc(CC=C)ccc2O)c1 [MAGNOLOL] | 0 | > 80 | 31.2 | > 80 | 70 | 94.4 | > 80 | 56.9 | 0 | > 80 | 40
C=CCc1ccc(O)c(-c2cc(CC=C)cc(C3C=C(C)CC[C@@H]3C(C)C)c2O)c1 (stereo partly specified) [MONOTERPENYL MAGNOLOL] | 20.9 | > 80 | 82.6 | > 80 | 60 | 100 | > 80 | 100 | 11.6 | > 80 | –
